According to ChEMBL document CHEMBL4480403, “DDX3X Helicase Inhibitors as a New Strategy To Fight the West Nile Virus Infection” (J Med Chem, 2019):
The source made the active and inactive calls. No cut-off for these calls is given here.

Key:
[1] = system: West Nile virus; test: Antiviral activity against West Nile virus infected in human HuH7 cells incubated for 4 days by crystal violet staining based plaque reduction assay; format: functional, organism-based; settings: Huh-7, 96 h
Summary of the method: (§1)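 Huh7 cells (2.5 × 10^5 per well, overnight) infected with lineage 2 WNV at MOI 0.1 for 1 h at 37°C, washed, then compound added in 10-fold dilutions (final 100–0.01 μM) with DMSO as virus control. Agarose overlay, 4 days at 37°C, methanol fixation, crystal violet staining. PFU relative to DMSO; IC50 by exponential fit at 50% PFU. Duplicates, repeated at least twice.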

[2] = Metabolic stability in human liver microsomes at 50 uM after 60 mins in presence of NADPH-generating system by LC-UV-MS analysis; format: ADME, Microsome; settings: read-out: Stability
Summary of the method: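 Compound at 50 μM final (DMSO ≤2%) incubated with human liver microsomes (0.2 mg/mL) and NADPH-generating system in 125 mM phosphate buffer pH 7.4, 37 °C, 60 min. Remaining compound measured by LC-ESI-MS in positive ion mode, with UV at 280 nm.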

[3] = Apparent permeability of the compound by PAMPA; format: ADME
Summary of the method: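 PAMPA: 0.5 mM donor solution in pH 7.4 phosphate buffer, diluted from 1 mM DMSO stock. Filter coated with 1% phosphatidylcholine in dodecane; acceptor 50% DMSO in buffer. Incubated 5 h at room temperature with shaking. Donor and acceptor quantified by LC-UV at 280 nm and Papp calculated. Three plates on different days.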

[4] = target: ATP-dependent RNA helicase DDX3X (Homo sapiens, UniProt O00571); test: Inhibition of full length His-tagged human DDX3X expressed in Escherichia coli assessed as reduction in DDX3X helicase activity using FAM-labeled double stranded RNA as substrate after 40 mins by FRET assay relative to control
Chain of ATP-dependent RNA helicase DDX3X (O00571 2-662 limits assumed): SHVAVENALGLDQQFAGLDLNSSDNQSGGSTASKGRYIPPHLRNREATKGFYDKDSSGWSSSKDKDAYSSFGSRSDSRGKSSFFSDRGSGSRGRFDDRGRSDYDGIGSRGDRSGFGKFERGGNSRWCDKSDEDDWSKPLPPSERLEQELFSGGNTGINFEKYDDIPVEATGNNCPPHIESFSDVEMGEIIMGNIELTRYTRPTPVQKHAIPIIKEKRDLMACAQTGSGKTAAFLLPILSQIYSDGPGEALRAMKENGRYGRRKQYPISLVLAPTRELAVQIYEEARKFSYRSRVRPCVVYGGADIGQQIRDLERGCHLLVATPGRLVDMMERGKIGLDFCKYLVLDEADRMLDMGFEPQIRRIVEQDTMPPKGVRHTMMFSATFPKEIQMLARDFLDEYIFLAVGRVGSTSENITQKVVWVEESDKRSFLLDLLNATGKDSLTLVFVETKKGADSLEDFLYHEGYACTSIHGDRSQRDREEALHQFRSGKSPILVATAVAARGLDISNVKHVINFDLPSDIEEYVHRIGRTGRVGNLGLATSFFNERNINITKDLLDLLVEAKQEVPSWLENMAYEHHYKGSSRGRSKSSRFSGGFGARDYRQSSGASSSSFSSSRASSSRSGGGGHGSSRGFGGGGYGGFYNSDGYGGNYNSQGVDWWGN
Summary of the method: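 Recombinant His-tagged full-length DDX3X expressed in E. coli, Ni-NTA purified. Unwinding of FAM-labelled dsRNA, with capture strand at 100 nM, in Tris-HCl pH 8, 70 mM KCl, 2 mM MgCl2, 2 mM DTT, 2 mM ATP. Started with DDX3X, 37°C, 40 min, fluorescence read every 30 s. Initial slope gives unwinding rate; IC50 by nonlinear regression of triplicates.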

[5] = (§2) Cytotoxicity against human HuH7 cells after 3 days by MTT assay; format: cell-based, Huh-7; settings: human, HuH7 cells
Summary of the method: (§3)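 Huh7 cells (2.5 × 10^4 per well) adhered overnight. Confluent monolayers washed, then treated with compound (final 100–0.01 μM) or DMSO control for 3 days at 37°C. Viability by MTT, absorbance 570 nm, expressed relative to DMSO-treated cells.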

[6] = system: West Nile virus; test: Antiviral activity against West Nile virus; format: functional, organism-based; summary of the method: as §1
[7] = system: West Nile virus; test: Antiviral activity against West Nile virus infected in human A549 cells incubated for 4 days by crystal violet staining based plaque reduction assay; format: functional, organism-based; settings: A549, 96 h
Summary of the method: (§4)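 Cell monolayers at 80–90% confluence were infected with WNV lineage 2 strain at MOI 0.1 for 1 h at 37°C with 5% CO2, then washed. DMSO vehicle or compound (final 100, 10, 1, 0.1, 0.01 μM) was added in duplicate under a 0.5% agarose overlay. Ribavirin served as reference. After methanol fixation and 0.1% crystal violet staining, PFU were expressed relative to DMSO control. IC50 was interpolated at 50% PFU; experiments were repeated at least twice.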

[8] = system: West Nile virus; test: Antiviral activity against West Nile virus infected in African green monkey Vero cells incubated for 4 days by crystal violet staining based plaque reduction assay; format: functional, organism-based; settings: 96 h; summary of the method: as §4
[9] = system: Huh-7; test: as §2; format: cell-based; settings: Homo sapiens, Huh-7, 72 h; summary of the method: as §3
[10] = target: T1, ATP-dependent RNA helicase DDX1 (Homo sapiens, UniProt Q92499); test: Inhibition of human DDX1 helicase activity
T1 sequence (Q92499 whole entry): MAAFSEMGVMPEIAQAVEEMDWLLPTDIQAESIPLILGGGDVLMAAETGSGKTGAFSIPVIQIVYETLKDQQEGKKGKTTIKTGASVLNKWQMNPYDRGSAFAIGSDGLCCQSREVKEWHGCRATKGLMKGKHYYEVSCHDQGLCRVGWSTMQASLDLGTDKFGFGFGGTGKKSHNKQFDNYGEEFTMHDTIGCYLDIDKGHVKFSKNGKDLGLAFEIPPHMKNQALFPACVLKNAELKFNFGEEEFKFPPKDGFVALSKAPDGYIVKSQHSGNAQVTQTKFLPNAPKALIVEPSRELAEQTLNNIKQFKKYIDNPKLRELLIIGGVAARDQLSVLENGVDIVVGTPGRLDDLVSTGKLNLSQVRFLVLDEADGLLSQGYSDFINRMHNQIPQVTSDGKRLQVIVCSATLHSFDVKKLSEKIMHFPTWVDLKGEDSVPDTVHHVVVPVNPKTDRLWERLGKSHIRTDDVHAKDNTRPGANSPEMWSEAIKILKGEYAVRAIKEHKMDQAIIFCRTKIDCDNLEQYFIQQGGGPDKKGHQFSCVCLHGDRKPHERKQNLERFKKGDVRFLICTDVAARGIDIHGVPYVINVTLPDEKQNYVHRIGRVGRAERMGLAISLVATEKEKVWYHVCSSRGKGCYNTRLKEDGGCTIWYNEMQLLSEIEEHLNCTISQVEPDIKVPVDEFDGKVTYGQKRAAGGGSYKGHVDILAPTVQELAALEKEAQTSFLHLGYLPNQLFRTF

## CCOCc1cn(-c2cccc(S(=O)(=O)Nc3cccc4cnccc34)c2)nn1
[1]
  EC50: 13 µM
[2]
  remaining at 1 h, 50 µM: 96%
[3]
  Papp: 0.44 ×10⁻⁶ cm/s
[4]
  inhibition: 98%
[5]
  CC50 at 72 h: > 200 µM

## CCCCc1cn(-c2cccc(S(=O)(=O)Nc3ccccc3C)c2)nn1
[1]
  EC50: 39.9 µM
[4]
  inhibition: 59%
[5]
  CC50 at 72 h: > 200 µM

## C[C@@]1(O)[C@H](O)[C@@H](CO)O[C@H]1n1cnc2c(N)ncnc21
[6]
  EC50: 5.1 µM

## CCOCc1cn(-c2cccc(S(=O)(=O)Nc3cccc(N4CCOCC4)c3)c2)nn1
[4]
  inhibition: inactive

## CCCCc1cn(-c2cccc(S(=O)(=O)Nc3ccc(OC)cc3)c2)nn1
[4]
  inhibition: 80%

## O=S(=O)(Nc1ccccc1C(F)(F)F)c1cccc(-n2cc(-c3ccccc3)nn2)c1
[4]
  inhibition: 41%

## CC(C)CCc1cn(-c2cccc(S(=O)(=O)Nc3ccccc3C(F)(F)F)c2)nn1
[4]
  inhibition: 96%

## NC(=O)c1ncn([C@@H]2O[C@H](CO)[C@@H](O)[C@H]2O)n1 [RIBAVIRIN]
[6]
  EC50: 71.2 µM
[1]
  EC50: 90 to 95.5 µM
[7]
  EC50: 46 µM
[8]
  EC50: 95 µM
[9]
  IC50: > 200 µM

## CCCCc1cn(-c2cccc(S(=O)(=O)Nc3ccccc3F)c2)nn1
[1]
  EC50: > 200 µM
[4]
  inhibition: 24%
[5]
  CC50 at 72 h: > 200 µM

## CCCCc1cn(-c2cccc(S(=O)(=O)Nc3cccc4cnccc34)c2)nn1
[10]
  IC50: > 200 µM
[1]
  EC50: 55 µM
[2]
  remaining at 1 h, 50 µM: 98%
[3]
  Papp: 0.68 ×10⁻⁶ cm/s
[4]
  inhibition: 99%
[5]
  CC50 at 72 h: > 200 µM

## CCOCc1cn(-c2cccc(S(=O)(=O)Nc3ccccc3C(F)(F)F)c2)nn1
[1]
  EC50: 65.9 µM
[2]
  remaining at 1 h, 50 µM: 97.1%
[3]
  Papp: 0.71 ×10⁻⁶ cm/s
[4]
  inhibition: 98%
[5]
  CC50 at 72 h: > 200 µM

## COCCc1cn(-c2cccc(S(=O)(=O)Nc3ccccc3C(F)(F)F)c2)nn1
[4]
  inhibition: 67%
